Sampled rows, rich in hits. Any-hit rate of the full collection: about 2.3%.
TRPC6 inhibitor = inhibitors of mouse TRPC6 channel. B-score at 10 µM. actives 1.1% (n = 310,000). Q61143. HEK293-TRPC6, membrane potential dye, ACh-evoked depolarization; stronger effect = lower value. AID 2553;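 active = B-score under library mean minus 3 SD, initial fluorescence not abnormally high, positive integrated signal ratio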;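 also: B-score derived from integrated fluorescence ratio over the kinetic read; more negative B-score means stronger inhibition of depolarization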
TRPC4 block = inhibitors of mouse TRPC4 channel; B-score at 10 µM; actives 0.39% (n = 300,000); HEK293 TRPC4beta/mu-opioid, DAMGO-evoked Fluo4 calcium flux; stronger effect = lower value; Q9QUQ5;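 active = B-score over 3 SD under the library average, no early fluorescence shift, positive overall ratio signal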
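material = TRPC4beta/mu-opioid receptor HEK293 cell line | probe or stimulus = sequential submaximal and maximal DAMGO stimulation | compound dosing = one concentration per compound | measured by = Fluo4 Ca2+ flux fluorescence | evaluation = integrated fluorescence ratio relative to baseline, converted to per-well B score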
TRPC6 activator = activators of mouse TRPC6 channel; B-score at 10 µM; HEK293-TRPC6 membrane potential dye fluorescence; stronger effect = higher value; Q61143; actives 0.13% (n = 310,000);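 active = B-score of the integrated fluorescence ratio above library mean plus 3 SD, and starting fluorescence ratio within library mean plus 5 SD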;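 also: higher score means more depolarization so channel activation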
TRPC4 potent = allosterically enhances the mouse TRPC4 cation channel | AID 2227 | Q9QUQ5 | B-score at 10 µM | actives 0.42% (n = 310,000) | HEK293 TRPC4beta/mu-opioid, DAMGO EC20, Fluo-4 Ca2+ flux; stronger effect = higher value;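 active = B-score of calcium response area above 5 SD of library B-scores, with initial fluorescence ratio within 5 SD of library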;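 also: B-score of integrated fluorescence ratio over time as area under calcium response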
TRPC4 agonist = TRPC4 (mouse) channel activation | actives 0.49% (n = 310,000) | Q9QUQ5 | HEK293 TRPC4beta/mu-opioid, Fluo4 calcium fluorescence; stronger effect = higher value | B-score at 10 µM | AID 2237;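 active = B-score above 5 SD of library B-scores, and initial fluorescence ratio not above library mean plus 5 SD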;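 also: positive B-score marks a calcium rise read as TRPC4 activation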
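System – HEK293 cells stably co-expressing mouse TRPC4beta and mu-opioid receptor · Signal – Fluo4 calcium-sensitive dye fluorescence, kinetic, 1 Hz baseline · Benchmarks – buffer (low) and maximal DAMGO (high) · Read-out – B score of integrated fluorescence ratio per well · Incubation – dye loading 45 min room temperature, 110 s kinetic read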
* = called active by the depositor; i = inactive.

SMILES | TRPC6 inhibitor | TRPC4 block | TRPC6 activator | TRPC4 potent | TRPC4 agonist
CN(CCc1ccccn1)c1ccc([N+](=O)[O-])cn1 | i | i | i | i | 189*
Cc1cccc2c1-c1sc(C(=O)NCCCN3CCCC(C)C3)cc1CO2 (configuration not stated) | i | i | i | i | 48*
O=C1NC[C@@H](Cc2cccc3ccccc23)N(CCCCC2CCCCC2)C1=O | i | i | i | i | i
Cc1ccc(C(=O)NNC(=S)NC(=O)c2ccc(Cl)cc2)cc1 | i | i | i | i | 222*
Cn1c2ccccc2c(=O)c2c(=O)n(C3CCCCC3)c(-c3ccco3)nc21 | i | i | i | i | 116*
O=C(CSc1nnc2ccc(-c3ccccn3)nn12)Nc1ccccc1F | i | i | i | i | i
Cc1ccccc1N1CC(O)(c2ccccc2)[N+]2=C1SCC2 (configuration not stated) | i | i | i | i | 83*
NC(=O)c1nsc(C(=O)N(Cc2ccco2)C(C(=O)NC2CCCC2)c2ccc(O)cc2)c1N (configuration not stated) | i | -5* | i | i | i
CCNS(=O)(=O)c1ccc(NC(=O)Nc2ccc3c(c2)OCO3)cc1 | i | i | i | i | 61*
COc1ccc(C=Nc2ccc3[nH]ncc3c2)c(O)c1 | i | i | i | i | i
CCOC(=O)CC(NC(=O)c1cc2cccc(OC)c2oc1=O)c1cccc([N+](=O)[O-])c1 (configuration not stated) | i | i | i | i | i
Cc1ccc(-n2c(C)cc(C)c(C#N)c2=O)cc1Cl | i | -6* | i | i | 45*
Cc1cc(C)cc(C(=O)NCCC(=O)N2CCC3(CC2)NCCc2[nH]cnc23)c1 | i | i | i | i | i
Cc1ccc(CSc2nnc(-c3cccs3)n2C)cc1 | i | i | i | i | i
Cc1c(C(=O)c2ccc(Cl)cc2[N+](=O)[O-])c2ccccn2c1CCC#N | i | i | i | 14* | i
CN1CCCC(OC(=O)c2cc(Cl)cc(Cl)c2)C1 (configuration not stated) | i | i | i | i | 193*
O=S(=O)(NCc1cc(-c2ccccc2Cl)no1)c1ccc(Cl)cc1 | i | i | i | 10* | i
COc1ccc(-c2nc3ccc(C)cn3c2NCc2ccc3c(c2)OCO3)cc1 | i | i | i | i | i
CC(=O)c1ccc(S(=O)(=O)NCc2ccc(C(=O)NCC(c3ccccc3)N(C)C)cc2)cc1 (configuration not stated) | i | i | i | i | 177*
CC(C)c1c(O)nc(SCC(=O)N2CCOCC2)[nH]c1=O | i | i | i | i | i
O=C(Cn1nnc(-c2cccs2)n1)NCCc1ccccc1 | i | i | i | i | i
OCC1CCN(Cc2cn(Cc3ccccc3)nc2-c2cc3ccccc3o2)CC1 | i | i | i | i | 56*
CCOc1cc(OCC)cc(C(=O)NCCCN2CCOCC2)c1 | i | i | i | i | i
CCOc1ccccc1C(=O)NCCc1cnc[nH]1 | i | i | i | 17* | i
Cc1cccc(NC(=S)NCC(c2cccnc2)N(C)C)c1 (configuration not stated) | i | i | i | i | 103*
SMILES | TRPC6 inhibitor | TRPC4 block | TRPC6 activator | TRPC4 potent | TRPC4 agonist
CCN(CCn1cccn1)C(=O)c1cc(COc2ccc(F)cc2Cl)on1 | i | i | i | i | i
Cc1ccc(C(=O)NNC(=O)C2CSC3(C)CCC(=O)N23)cc1 (configuration not stated) | i | i | i | 24* | i
CC(=O)c1c(C)nn(CC(O)COc2ccc3ccccc3c2)c1C (configuration not stated) | i | i | i | i | i
CCNC(=S)Nc1ccc2c(c1)oc1ccccc12 | i | i | i | i | i
CN(Cc1ccco1)S(=O)(=O)c1csc(C(N)=O)c1 | i | i | i | i | i
CCOc1ccc(Br)cc1/C(C)=N\NC1=NCCN1 | i | i | i | i | 82*
O=C(CN1CCN(Cc2ccccc2)CC1)N=Nc1c(O)[nH]c2ccccc12 | i | i | i | i | i
CCCC(=O)NCCc1cc2ccc(C)c(C)c2[nH]c1=O | i | i | i | 12* | i
O=C(Nc1ccc2c(c1)OCO2)c1cnn2cccnc12 | i | i | i | 50* | i
CN(C)CCOc1ccc2ccccc2c1 | i | i | i | 16* | i
CCCCCCN1C=C/C(=C\C=C(C#N)C#N)c2ccccc21 | i | i | i | i | i
COc1ccc(Cl)cc1C(=O)NCCN(C)C | i | i | i | 28* | i
Cc1ccc(N/C(=C\C(=O)c2ccccc2)C(=O)O)cc1 | i | i | i | i | i
COc1ccc(N2CCN(C(=O)CN(Cc3ccc(Cl)cc3)S(C)(=O)=O)CC2)cc1 | i | i | i | i | i
CCCCCCCCn1ccc(=N)cc1 | i | i | i | i | i
CCCCn1c(N)c(N(CC(C)C)C(=O)c2ccc(OCC3CCCO3)cc2)c(=O)[nH]c1=O (configuration not stated) | i | i | i | i | i
Cc1cccc(C(=O)NC(=S)NNC(=O)COc2c(C)cccc2C)c1 | i | i | i | i | 102*
Cc1cc(N2CCCCCC2)nc2ccccc12 | i | -6* | i | i | i
Cc1nc(-c2ccccc2)sc1C(=O)O | i | i | i | i | i
CC(C)(C)c1cc(C(=O)CCN2CCOCC2)cc(C(C)(C)C)c1O | i | i | i | 11* | i
CC1Oc2ccccc2C=C1/C=N/Nc1ccc(C(=O)O)cc1 (configuration not stated) | i | -5* | i | i | i
CN1CCC(OC(=O)c2cc3cc(Br)ccc3oc2=O)CC1 | i | i | i | i | i
COc1ccccc1/C=C/CN1CCCC(CCC(=O)NCc2ccccc2F)C1 (configuration not stated) | i | -6* | i | i | 113*

Compound activity: PubChem, Johns Hopkins Ion Channel Center
